# Source: PubChem (Broad Institute)
# Compounds with a hit are over-represented: about 3.5% of the library has one in this group of screens.
# rRNA inh HTS: selective bacterial rRNA inhibition in E. coli | E. coli WT GFP vs humanized-ribosome RFP mutants, fluorescence, 24 h; stronger effect = lower value; DMSO median 0, no signal -100 | GFP signal change (wild-type ribosome), % (concentration not given with the values) | 350,000 compounds, 1.6% hits | AID 720706;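 active = significant combined selectivity score with lowered wild-type GFP, culture density cut under 30%, mutant RFP and density less affected; inactive = any of these conditions unmet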
# PGC1a acetyl inh: modulators of PGC1a acetylation; U2OS PGC1a acetylation, AlphaScreen anti-acetyl-lysine; with virally co-expressed GCN5 acetyltransferase; inhibition, % at 15.6 µM; 350,000 compounds, 0.17% hits;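 active = every replicate shows inhibition of at least 40%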;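 also: 0% = neutral control wells and 100% = positive control wells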
# HIV Env fusion: blocks HIV Env-driven cell-cell fusion | HeLa-JRFL Env/CEM21 cell fusion, luciferase | inhibition, % at 12.3 µM | 360,000 compounds, 1.1% hits | AID 651610;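 active = mean replicate inhibition score of at least 50 and every replicate individually at or above 50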;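 also: 0% = plate neutral controls and 100% = maraviroc near 300 nM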
# FN deposition inh: fibronectin deposition inhibition | AH1F fibroblasts, Alexa488-fibronectin deposition fluorescence, overnight | inhibition, % at 12.6 µM | 350,000 compounds, 0.086% hits | AID 743247;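 active = mean inhibition across replicates of 30% or more, regardless of how many single replicates reach that level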;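 also: positive control wells lacked labelled fibronectin entirely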
#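 Test system: AH1F fibroblast monolayer depositing Alexa488-labelled fibronectin into matrix. Input: 10000 cells per well. Technique: fluorescence, ex 485 nm, em 525 nm. Buffer or medium: DMEM plus 2% serum, read in PBS. Timing: 1 h cell adhesion before compound, then overnight fibronectin incubation. Compound: single dose, pinned. Read-out basis: inhibition from reduced deposited-fibronectin fluorescence.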
# PglD inh: inhibitors of Campylobacter jejuni PglD acetyltransferase; AID 602405; purified PglD enzyme, DTNB colorimetric CoA detection; 360,000 compounds, 0.098% hits; inhibition, % at 12.5 µM; in the data active = inhibition above about 16%, passing the limit was not always enough
# DENV2 CPE rescue: DENV2-induced cell death inhibition | CPE inhibition, % at 9.99 µM | DENV2-infected cells, cytopathic effect rescue, plate reader | AID 651640 | 350,000 compounds, 1.7% hits; in the data active = CPE inhibition above about 20%, passing the limit was not always enough; tested in BHK-21 cells;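 also: 0% = median of neutral control wells and 100% = median of positive control wells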
# Numbers without * were called inactive; . = no result given; ! = not confirmed by another sample; [ ] = remark or other dose.
SMILES,rRNA inh HTS,PGC1a acetyl inh,HIV Env fusion,FN deposition inh,PglD inh,DENV2 CPE rescue
CCC(C(=O)NC(C)(C)C)n1c(-c2ccc(C)cc2)nc2ccccc21 (stereo not given),-8,.,-6,6,.,6
C[C@H]1CN([C@@H](C)CO)C(=O)c2c(c3ccccc3n2C)-c2ccccc2CO[C@@H]1CN(C)C(=O)CCN(C)C,2,-26,-10[16.7 µM],-3,3,-4
O=C(O)CSCC(=O)Nc1ccc(C2CCCCC2)cc1,.,18,98*,-10,-5,.
COc1ccc(OC)c(NC(=O)c2cc(-c3cc(Cl)ccc3O)n[nH]2)c1,.,-18,55*,9,-5,.
COc1ccc(NC(=O)N(C)C[C@H]2OCCCC[C@@H](C)Oc3ccc(NC(=O)NC(C)C)cc3C(=O)N([C@H](C)CO)C[C@@H]2C)cc1,0,1,9[16.7 µM],.,0,-5
C[C@@H]1CCCCO[C@@H](CN(C)C(=O)c2ccncc2)[C@@H](C)CN([C@H](C)CO)C(=O)c2cc(NC(=O)Cc3ccccc3)ccc2O1,17,6,15,6,-1,24*!
Cc1ccc(S(=O)(=O)Nc2ccc3c(c2)C(=O)N([C@H](C)CO)C[C@H](C)[C@@H](CN(C)C(=O)Nc2ccc(C(F)(F)F)cc2)OCCCC[C@H](C)O3)cc1,1,14,8[16.7 µM],-6,1,0
O=C(C[C@@H]1CC[C@@H](NC(=O)C2CCOCC2)[C@@H](CO)O1)NCc1ccncc1,3,4,.,.,.,-4
CNC[C@H]1OCCCC[C@@H](C)Oc2ccc(NS(=O)(=O)c3cn(C)cn3)cc2C(=O)N([C@H](C)CO)C[C@@H]1C,2,-4,-12[16.7 µM],.,10,6
CCOC(=O)c1ccccc1NC(=O)c1cccc2c1C(=O)N(C1CCN(C(=O)OCC)CC1)C2,2,2,-79,-2,-6,14
CN1C(=O)c2cc(NC(=O)Nc3ccccc3F)ccc2OC[C@H]2O[C@@H](CC(=O)O)CC[C@H]21,0,1,8[16.7 µM],-4,-1,3
COCCNC(=O)C[C@H]1C[C@@H]2c3cc(NC(=O)Nc4ccccc4F)ccc3O[C@@H]2[C@H](CO)O1,2,2,-17[16.7 µM],2,1,3
COc1cccc(N)c1,.,.,.,.,.,171*
COc1ccc(CN(C)C[C@@H]2OCCCC[C@H](C)Oc3ccc(NC(=O)Nc4ccc(C(F)(F)F)cc4)cc3C(=O)N([C@@H](C)CO)C[C@@H]2C)cc1,3,1,76*[16.7 µM],.,1,-5
Cc1ccc(NS(=O)(=O)c2cc(C(=O)NCCSC3CCCCC3)ccc2C)cc1,.,-3,55*,-15,3,.
Cc1cc(C)nc(N/N=C/c2ccccc2OCc2ccccc2)n1,3,12,.,4,-7,79*
Oc1ccccc1/C=N/NC(=S)NC1CC2C=CC1C2 (stereo not given),-39*,-8,-12,6,.,10
COc1ccc2c3c([nH]c2c1)[C@@H](CO)N(C(=O)C1CCC1)CC31CCN(Cc2nccs2)CC1,-4,4,.,.,.,-8
CC(C)=CC(=O)OCc1cc([N+](=O)[O-])cc2c1OCOC2,-16*,-7,-20,.,.,0
Cc1ccc(S(=O)(=O)Nc2cccc3c2O[C@H](CN(C)Cc2ccc(C(=O)Nc4ccccc4N)cc2)[C@H](C)CN([C@H](C)CO)C3=O)cc1,0,-15,-100[16.7 µM],.,11,21*
CN1C(=O)c2cc(NC(=O)Nc3ccccc3F)ccc2OC[C@@H]2O[C@@H](CC(=O)NCc3ccc(-c4ccccc4)cc3)CC[C@H]21,1,-2,.,-12,-3,8
Cc1cccc[n+]1CC(=O)Nc1ccc([N+](=O)[O-])cc1Cl,.,.,-58,4,-1,.
COc1ccc(S(=O)(=O)N(C)C[C@H]2OCCCC[C@H](C)Oc3ccc(N(C)C)cc3C(=O)N([C@H](C)CO)C[C@@H]2C)cc1,0,1,-25,-9,0,23*!
CCC1=C(OC(=O)N(CC)CC)N2C(=O)OC(=NCCc3c[nH]c4ccccc34)[C@]2(C)[C@H]2C1=CC[C@H]1C(=O)NC(=O)[C@H]12,0,.,4,8,3,27*
C[C@@H]1CN([C@@H](C)CO)C(=O)Cc2cc(NC(=O)NC3CCCCC3)ccc2O[C@@H]1CN(C)Cc1ccc(C(=O)Nc2ccccc2N)cc1,-8,.,.,.,.,.
SMILES,rRNA inh HTS,PGC1a acetyl inh,HIV Env fusion,FN deposition inh,PglD inh,DENV2 CPE rescue
O=C(N[C@@H]1CC[C@H](CCNS(=O)(=O)c2ccc(F)cc2)O[C@H]1CO)C1CCC1,-1,1,-1[16.7 µM],-8,0,14
Cn1c(/C(C#N)=C/c2cccc(O)c2)nc2ccccc21,-24*,14,-39,3,-10,-2
C[C@@H]1CCCCO[C@@H](CN(C)S(=O)(=O)c2ccc(Cl)cc2)[C@H](C)CN([C@@H](C)CO)C(=O)c2cc(NC(=O)Nc3ccc(C(F)(F)F)cc3)ccc2O1,6,10,23[16.7 µM],-16,0,35*
C[C@H]1CCCCO[C@@H](CN(C)C(=O)Nc2ccc3c(c2)OCO3)[C@@H](C)CN([C@@H](C)CO)C(=O)c2cc(NC(=O)Cc3ccccc3)ccc2O1,-3,11,-11[16.7 µM],.,5,10
Clc1ccccc1CN(Cc1ccccc1)c1ncnc2nc[nH]c12,.,-5,.,.,-7,.
CCCN1C[C@H](C)[C@H](OC)CN(C)C(=O)c2cc(NC(=O)c3ccno3)ccc2OC[C@@H]1C,2,8,2[16.7 µM],-28,-1,-7
CCOC(=O)c1cc2sccc2n1CC(=O)N1CCc2ccccc21,11,2,62*,.,-6,.
Cc1noc(C)c1NC(=O)N(C)C[C@H]1Oc2ccc(NC(=O)C3CC3)cc2CC(=O)N([C@@H](C)CO)C[C@@H]1C,1,4,6[16.7 µM],.,-3,2
O=C(NC1=NCCS1)c1sc2ccccc2c1Cl,-31*,8,.,.,0,9
Cc1ccc2c(c1)C(c1ccccc1)N(C(=O)c1c(F)cccc1Cl)CC(=O)N2 (stereo not given),-25,-11,59*,-4,-4,1
COc1ccc(/C=C/C(=O)NC(=S)Nc2cc([N+](=O)[O-])ccc2O)cc1OC,-17*,.,-8,7,.,-3
O=C(C[C@H]1CC[C@@H](NC(=O)C2CCOCC2)[C@H](CO)O1)NCc1ccncc1,2,3,.,.,.,17
COc1ccc(NC(=O)Nc2ccc3c(c2)CC(=O)N([C@@H](C)CO)C[C@H](C)[C@H](CN(C)S(=O)(=O)c2cn(C)cn2)O3)cc1,3,-6,-23[16.7 µM],.,0,-6
COc1ccc(-c2nc3ccncc3[nH]2)cc1OC,.,-1,-189,30*,0,.
C[C@@H]1CN([C@H](C)CO)C(=O)c2ccccc2-c2ccccc2CO[C@H]1CN(C)S(=O)(=O)c1ccc(Cl)cc1,-2,-26,11[16.7 µM],-3,0,-1
CCC(=O)N1CCC2(CC1)CN(C(=O)CN1CCOCC1)[C@H](CO)c1[nH]c3cc(OC)ccc3c12,4,.,.,.,.,40*
O=C(/C=C/c1ccc(F)cc1)NNC(=O)CCN1CCN(Cc2ccccc2)CC1,2,52*,3,-12,.,6
Cc1ccc(S(=O)(=O)N2C[C@H]3[C@H]4C(=O)N(Cc5ccccc5)C(=O)[C@H]4CC(=O)[C@H]3[C@@H]2c2ccccc2Cl)cc1,8,-12,60*,-2,4,4
Cc1ccc(NS(=O)(=O)c2ccc(-c3csc(C)n3)s2)c(C)c1,-38*,.,8,-3,-6,-1
CCNC(=O)C[C@H]1CC[C@@H]2[C@@H](COc3ccc(NC(=O)Nc4cccc(OC)c4)cc3C(=O)N2C)O1,-4,-2,59*[16.7 µM],5,-5,7
